Data as given in ChEMBL document CHEMBL4145584, “Non-geminal Aliphatic Dihalogenation Pattern in Dichlorinated Diaporthins from Hamigera fusca NRRL 35721” (2018).

Columns and labels:
Format in all cases: functional
HeLa = test: Cytotoxicity against human HeLa cells
[1] = Cytotoxicity against human CCD25sk cells after 72 hrs by MTT assay
Method in brief: (§1)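 Human cell panel of fibroblasts (CCD25sk), neuroblastoma (SHSY5), pancreatic carcinoma (MiaPaca-2), breast adenocarcinoma (MCF-7), hepatocellular carcinoma (HepG2), melanoma (A2058) and lung carcinoma (A549), tested by colorimetric MTT viability read-out. Doxorubicin served as positive control, and results were expressed as CC50.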

SH-SY5Y = test: Cytotoxicity against human SH-SY5Y cells after 72 hrs by MTT assay; method in brief: as §1
HepG2 = test: Cytotoxicity against human HepG2 cells after 72 hrs by MTT assay; details: HepG2, 72 h; method in brief: as §1
MIA PaCa-2 = test: Cytotoxicity against human MIAPaCa2 cells after 72 hrs by MTT assay; details: MIA PaCa-2, 72 h; method in brief: as §1
A2058 = test: Cytotoxicity against human A2058 cells after 72 hrs by MTT assay; details: A2058, 72 h; method in brief: as §1
A549 = test: Cytotoxicity against human A549 cells after 72 hrs by MTT assay; details: A549, 72 h; method in brief: as §1
MCF7 = test: Cytotoxicity against human MCF7 cells after 72 hrs by MTT assay; details: MCF7, 72 h; method in brief: as §1

| Structure (SMILES) | CC50 [1] | CC50 (SH-SY5Y) | also measured |
| --- | --- | --- | --- |
| COc1cc(O)c2c(=O)oc(C[C@@H](O)C(Cl)Cl)cc2c1 | – | – | CC50 (HeLa): 28 µM |
| COc1cc(OC)c2c(=O)oc(C[C@@H](O)C(Cl)Cl)cc2c1 | 27 µM | 19.4 µM | – |
| COc1cccc2c1C(=O)c1c(O)c3c(c(O)c1C2=O)C[C@@](O)(C(=O)CO)C[C@@H]3O[C@H]1C[C@H](N)[C@H](O)[C@H](C)O1 [DOXORUBICIN] | 0.85 µM | 0.7 µM | CC50 (HepG2): 1.95 µM; CC50 (MIA PaCa-2): 2.97 µM; CC50 (A2058): 1.79 µM; CC50 (A549): 10.5 µM; CC50 (MCF7): 7 µM |
| COc1cc(OC)c2c(=O)oc([C@H](Cl)[C@@H](O)CCl)cc2c1 (relative stereo) | – | 39.2 µM | – |
| COc1cc(OC)c2c(=O)oc([C@@H](Cl)[C@@H](O)CCl)cc2c1 (relative stereo) | – | 36.2 µM | – |
